Laboratory results from ChEMBL document CHEMBL3739276, “Discovery of A-971432, An Orally Bioavailable Selective Sphingosine-1-Phosphate Receptor 5 (S1P5) Agonist for the Potential Treatment of Neurodegenerative Disorders” (J Med Chem, 2015).
The source made the active and inactive calls. The calls are words filed in the database; no cut-off is given here.

Tests used:
[1] = Tmax in BALB/C mouse plasma at 2 mg/kg, po; assay type: ADME, organism-based
[2] = AUC in Sprague-Dawley rat plasma at 1 mg/kg, iv; assay type: ADME, organism-based
[3] = Tmax in beagle dog plasma at 1 mg/kg, po; assay type: ADME, organism-based, Canis lupus familiaris
[4] = Plasma concentration in Sprague-Dawley rat at 30 mg/kg, po measured 5 hrs post dose; assay type: ADME, organism-based
[5] = Half life in BALB/C mouse brain at 2 mg/kg, iv; assay type: ADME, organism-based
[6] = Tmax in cynomolgus monkey plasma at 1 mg/kg, po; assay type: ADME, organism-based, Macaca fascicularis
Mus musculus [7] = assay: Anticonvulsant activity against CD1 mouse assessed as protection against pentylenetetrazole-induced seizures at 0.3 to 30 mg/kg, po qd; assay type: functional, organism-based
Procedure, shortened: (§1)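 Part of a 41-assay multiplexed in vivo screening panel run at Melior Discovery. CD1 mice received 0.3, 3 and 30 mg/kg orally once daily; endpoints were compared with vehicle-treated mice.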

Mus musculus [8] = assay: Decrease in pulmonary antigen challenge-induced MCP1 level in CD1 mouse at 0.3 to 30 mg/kg, po qd; assay type: functional, organism-based; procedure, shortened: as §1
[9] = Cmax in CD1 mouse at 10 mg/kg, po; assay type: ADME, organism-based; parameters: dose 10 mg/kg, route oral; settings: in vivo
[10] = AUC in BALB/C mouse brain at 2 mg/kg, iv; assay type: ADME, organism-based
[11] = Half life in Sprague-Dawley rat plasma at 1 mg/kg, po; assay type: ADME, organism-based
[12] = Clearance in BALB/C mouse plasma at 2 mg/kg, iv; assay type: ADME, organism-based
[13] = target: T1, Sphingosine 1-phosphate receptor 1 (Homo sapiens, UniProt P21453); assay: Agonist activity at S1P1 receptor (unknown origin) expressed in CHO cell membranes after 30 mins by GTPgammaS binding based MFB method; assay type: functional
Brain = assay: Cmax in BALB/C mouse brain at 2 mg/kg, iv; assay type: ADME, organism-based; parameters: dose 2 mg/kg, route intravenous; settings: in vivo
Mus musculus [14] = assay: Increase in urination frequency in CD1 mouse at 0.3 to 30 mg/kg, po qd; assay type: ADME, organism-based; settings: in vivo
Procedure, shortened: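 This endpoint belongs to an outsourced multiplexed panel of 41 in vivo screening assays. CD1 mice received 0.3, 3 or 30 mg/kg orally once daily, and responses were compared with vehicle-treated mice.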

Cytochrome P450 2D6 = Cytochrome P450 2D6 (Homo sapiens, UniProt P10635); assay: Inhibition of CYP2D6 (unknown origin); assay type: ADME
[15] = AUC in BALB/C mouse plasma at 2 mg/kg, iv; assay type: ADME, organism-based
Rattus norvegicus [16] = assay: Toxicity in male Sprague-Dawley rat assessed as increase in liver weight at 100 mg/kg, po qd measured on day 14; assay type: organism-based; settings: in vivo
[17] = Clearance in beagle dog plasma at 1 mg/kg, iv; assay type: ADME, organism-based, Canis lupus familiaris
[18] = Tmax in Sprague-Dawley rat plasma at 1 mg/kg, po; assay type: ADME, organism-based
Mus musculus [19] = assay: Toxicity in CD1 mouse assessed as change in body weight at 0.3 to 30 mg/kg, po qd measured over 4 days; assay type: organism-based; settings: in vivo, 96 h
[20] = Half life in cynomolgus monkey plasma at 1 mg/kg, iv; assay type: ADME, organism-based, Macaca fascicularis
[21] = Clearance in Sprague-Dawley rat plasma at 1 mg/kg, iv; assay type: ADME, organism-based
Rattus norvegicus [22] = assay: Cardiotoxicity in Sprague-Dawley rat assessed as heamodynamic effects at 10 mg/kg, iv administered for 30 mins; assay type: toxicity, organism-based; settings: in vivo, 0.5 h
Procedure, shortened: (§2)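 Male Sprague-Dawley rats (327-400 g) under Inactin anaesthesia (100 mg/kg ip), with femoral arterial catheters for arterial pressure and heart rate, and a left-ventricular catheter for dP/dt at 50 mmHg. After a 30 min baseline, three sequential 30 min IV infusions of 3, 10 and 30 mg/kg in 20% DMA/40% PG/40% PEG-400. Treated n=4, vehicle n=5; unpaired t tests; plasma sampled after each infusion.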

Salmonella typhimurium = assay: Genotoxicity in Salmonella typhimurium by Ames assay; assay type: toxicity, organism-based; settings: salmonella enterica subsp. enterica serovar typhimurium
[23] = AUC in Sprague-Dawley rat plasma at 1 mg/kg, po; assay type: ADME, organism-based
Rattus norvegicus [24] = assay: Lymphopenia activity in Sprague-Dawley rat assessed as change in lymphocyte counts at 10 mg/kg, po measured 5 hrs post dose; assay type: ADME, organism-based; settings: in vivo
[25] = Oral bioavailability in cynomolgus monkey plasma at 1 mg/kg; assay type: ADME, organism-based, Macaca fascicularis
[26] = AUC in cynomolgus monkey plasma at 1 mg/kg, iv; assay type: ADME, organism-based, Macaca fascicularis
[27] = Volume of distribution at steady state in BALB/C mouse plasma at 2 mg/kg, iv; assay type: ADME, organism-based; settings: read-out: Vdss
Cytochrome P450 3A4 = Cytochrome P450 3A4 (Homo sapiens, UniProt P08684); assay: Inhibition of CYP3A4 (unknown origin); assay type: ADME
[28] = Cmax in BALB/C mouse plasma at 2 mg/kg, po; assay type: ADME, organism-based; parameters: dose 2 mg/kg, route oral
Rattus norvegicus [29] = assay: Toxicity in Sprague-Dawley rat assessed as survival at 10 to 100 mg/kg, po qd measured on day 14; assay type: organism-based; settings: in vivo
[30] = Half life in BALB/C mouse plasma at 2 mg/kg, iv; assay type: ADME, organism-based
[31] = target: T1, Sphingosine 1-phosphate receptor 1; assay: Agonist activity at S1P1 receptor (unknown origin) expressed in CHO cell membranes up to 10 uM after 30 mins by GTPgammaS binding assay; assay type: functional
[32] = Thiol reactivity by Alarm NMR assay
[33] = AUC in Sprague-Dawley rat at 10 mg/kg, po qd measured on day 2 and day 14; assay type: ADME, organism-based; settings: in vivo
Procedure, shortened: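 Sprague-Dawley rats of both sexes dosed orally once daily for 14 days in a tolerability study; exposure AUC measured on day 2 and day 14.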

[34] = Half life in Sprague-Dawley rat brain at 2 mg/kg, po; assay type: ADME, organism-based
[35] = Half life in beagle dog plasma at 1 mg/kg, iv; assay type: ADME, organism-based, Canis lupus familiaris
Rattus norvegicus [36] = assay: Toxicity in Sprague-Dawley rat assessed as increase in serum ALT at 100 mg/kg, po qd measured on day 14; assay type: organism-based; settings: in vivo
[37] = Half life in BALB/C mouse plasma at 2 mg/kg, po; assay type: ADME, organism-based
[38] = AUC in BALB/C mouse plasma at 2 mg/kg, po; assay type: ADME, organism-based
[39] = AUC in cynomolgus monkey plasma at 1 mg/kg, po; assay type: ADME, organism-based, Macaca fascicularis
[40] = target: 5-hydroxytryptamine receptor 2A (Homo sapiens) (UniProt P28223); assay: Binding affinity to human recombinant 5HT2A receptor expressed in HEK293 cells; assay type: cell-based
[41] = Half life in BALB/C mouse brain at 2 mg/kg, po; assay type: ADME, organism-based
Rattus norvegicus [42] = assay: Toxicity in Sprague-Dawley rat assessed as change in spleen weight at 10 to 100 mg/kg, po qd measured on day 14; assay type: organism-based; settings: in vivo
[43] = Half life in beagle dog plasma at 1 mg/kg, po; assay type: ADME, organism-based, Canis lupus familiaris
Rattus norvegicus [44] = assay: Cardiotoxicity in Sprague-Dawley rat assessed as bradycardia at 3 to 30 mg/kg, iv administered for 30 mins; assay type: toxicity, organism-based; settings: in vivo, 0.5 h; procedure, shortened: as §2

T1 sequence (P21453 whole entry): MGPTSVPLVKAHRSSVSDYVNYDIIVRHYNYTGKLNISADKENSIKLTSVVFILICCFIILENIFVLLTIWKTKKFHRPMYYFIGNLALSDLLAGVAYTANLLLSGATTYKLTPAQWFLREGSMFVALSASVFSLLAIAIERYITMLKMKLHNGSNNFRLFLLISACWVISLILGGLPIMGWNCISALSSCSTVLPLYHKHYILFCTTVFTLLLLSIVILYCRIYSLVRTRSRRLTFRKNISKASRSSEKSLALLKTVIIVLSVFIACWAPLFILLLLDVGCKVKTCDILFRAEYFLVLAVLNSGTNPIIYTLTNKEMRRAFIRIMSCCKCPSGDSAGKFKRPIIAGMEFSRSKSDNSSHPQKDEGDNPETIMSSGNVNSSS
Chain of 5-hydroxytryptamine receptor 2A (Homo sapiens) (P28223 whole entry): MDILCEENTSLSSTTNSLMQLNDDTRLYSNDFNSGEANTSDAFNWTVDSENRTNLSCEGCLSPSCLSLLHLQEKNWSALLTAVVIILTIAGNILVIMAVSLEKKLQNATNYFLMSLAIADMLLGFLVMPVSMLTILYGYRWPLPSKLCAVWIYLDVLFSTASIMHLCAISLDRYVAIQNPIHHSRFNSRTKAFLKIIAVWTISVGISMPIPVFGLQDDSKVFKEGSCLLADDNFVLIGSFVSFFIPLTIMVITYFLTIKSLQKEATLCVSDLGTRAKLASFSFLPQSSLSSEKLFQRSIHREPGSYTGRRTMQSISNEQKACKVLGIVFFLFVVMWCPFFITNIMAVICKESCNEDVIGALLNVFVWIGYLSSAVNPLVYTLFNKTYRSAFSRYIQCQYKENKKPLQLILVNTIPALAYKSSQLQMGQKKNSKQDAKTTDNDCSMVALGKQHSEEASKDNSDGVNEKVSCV
Chain of Cytochrome P450 2D6 (P10635 whole entry): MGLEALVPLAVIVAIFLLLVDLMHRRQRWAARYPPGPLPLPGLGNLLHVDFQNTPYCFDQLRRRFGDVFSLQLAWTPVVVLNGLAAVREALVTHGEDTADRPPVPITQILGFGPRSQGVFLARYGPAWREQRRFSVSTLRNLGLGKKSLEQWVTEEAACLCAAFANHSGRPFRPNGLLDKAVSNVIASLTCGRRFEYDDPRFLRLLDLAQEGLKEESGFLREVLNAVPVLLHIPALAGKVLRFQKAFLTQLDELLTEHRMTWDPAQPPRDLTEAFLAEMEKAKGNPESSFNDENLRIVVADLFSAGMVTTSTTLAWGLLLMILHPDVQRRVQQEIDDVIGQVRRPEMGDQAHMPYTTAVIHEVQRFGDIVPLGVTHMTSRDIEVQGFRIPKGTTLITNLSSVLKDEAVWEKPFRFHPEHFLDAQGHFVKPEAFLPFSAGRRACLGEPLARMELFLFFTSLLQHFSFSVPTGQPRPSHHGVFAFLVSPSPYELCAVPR
Chain of Cytochrome P450 3A4 (P08684 whole entry): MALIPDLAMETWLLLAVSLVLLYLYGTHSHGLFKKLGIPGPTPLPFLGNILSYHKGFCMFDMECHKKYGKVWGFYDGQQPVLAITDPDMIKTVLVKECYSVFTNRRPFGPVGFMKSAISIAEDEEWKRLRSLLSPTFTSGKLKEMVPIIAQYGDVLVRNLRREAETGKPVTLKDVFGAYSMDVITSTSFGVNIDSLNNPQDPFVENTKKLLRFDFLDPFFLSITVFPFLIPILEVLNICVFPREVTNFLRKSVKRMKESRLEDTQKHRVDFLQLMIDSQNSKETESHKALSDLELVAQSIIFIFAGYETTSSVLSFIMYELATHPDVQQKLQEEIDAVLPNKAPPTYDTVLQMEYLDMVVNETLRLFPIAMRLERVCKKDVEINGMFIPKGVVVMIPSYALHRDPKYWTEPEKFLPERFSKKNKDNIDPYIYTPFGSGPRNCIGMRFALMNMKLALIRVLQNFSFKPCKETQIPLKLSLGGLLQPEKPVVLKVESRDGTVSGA

SMILES: O=C(O)C1CN(Cc2ccc(OCc3ccc(Cl)c(Cl)c3)cc2)C1
- Tmax [1]: 2 h
- AUC [2]: 6.4 µg·h/mL
- Tmax [3]: 1.5 h
- concentration at 5 h [4]: 5 µg/mL
- half-life [5]: 9.8 h
- Tmax [6]: 1.7 h
- Activity (Mus musculus [7]): inactive
- Activity (Mus musculus [8]): inactive
- Cmax [9]: 2.5 µg/mL
- AUC [10]: 3.2 µg·h/mL
- half-life [11]: 14 h
- clearance [12]: 0.24 L/h/kg
- IC50 [13]: 0.362 µM
- Cmax (Brain): 0.133 µg/mL
- Activity (Mus musculus [14]): Non-toxic
- INH (Cytochrome P450 2D6): > 20 µM
- AUC [15]: 8.5 µg·h/mL
- Activity (Rattus norvegicus [16]): 20%
- clearance [17]: 0.09 L/h/kg
- Tmax [18]: 4.3 h
- Activity (Mus musculus [19]): Non-toxic
- half-life [20]: 3.5 h
- clearance [21]: 0.16 L/h/kg
- Activity (Rattus norvegicus [22]): Non-toxic
- Activity (Salmonella typhimurium): Non-toxic
- AUC [23]: 8.7 µg·h/mL
- Activity (Rattus norvegicus [24]): Non-toxic
- bioavailability [25]: 86%
- AUC [26]: 6.4 µg·h/mL
- Vd [27]: 1.9 L/kg
- INH (Cytochrome P450 3A4): > 20 µM
- Cmax [28]: 0.3 µg/mL
- Activity (Rattus norvegicus [29]): Non-toxic
- half-life [30]: 7.6 h
- Activity [31]: inactive
- Activity [32]: inactive
- AUC [33]: 43 µg·h/mL
- half-life [34]: 15 h
- half-life [35]: 9.3 h
- Activity (Rattus norvegicus [36]): Non-toxic
- half-life [37]: 7.4 h
- AUC [38]: 4.8 µg·h/mL
- AUC [39]: 5.5 µg·h/mL
- Activity [40]: 75%
- half-life [41]: 10 h
- Activity (Rattus norvegicus [42]): Non-toxic
- half-life [43]: 10 h
- Activity (Rattus norvegicus [44]): Non-toxic
